What was measured:
Pseudomonas aeruginosa = assay: Antimicrobial activity against blaVIM-2-producing multidrug-resistant Pseudomonas aeruginosa VA-182/00 clinical isolate assessed as meropenem MIC at 32 ug/ml by broth microdilution method (reference value: 128 ug/ml); assay type: functional; settings: dose 32 µg/ml
Outline: (§1)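 Inoculum was 5×10^4 CFU/well. Each inhibitor was present at a fixed 32 μg/mL, and MICs were also taken without inhibitor.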

[1] = Inhibition of bacterial NDM-1 (unknown origin) expressed in Escherichia coli EXPRESS BL21(DE3) assessed as inhibition constant by measuring rate of substrate hydrolysis by UV-visible spectrophotometry; design: species or system Bacteria
Outline: (§2)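 Reporter-substrate assay with purified MBL (1–70 nM final) in 50 mM HEPES pH 7.5 at 30 °C. […] Inhibitor 0.5–1000 μM final. Ki derived from the v0/vi vs [I] slope assuming competitive inhibition, or from a Dixon plot. Ki given when inhibition >70%, otherwise % inhibition at 100 μM. Triplicate.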

[2] = Inhibition of bacterial VIM-1 (unknown origin) expressed in Escherichia coli EXPRESS BL21(DE3) assessed as inhibition constant by measuring rate of substrate hydrolysis by UV-visible spectrophotometry; design: species or system Bacteria; outline: as §2
Bacteria [3] = assay: Inhibition of bacterial IMP-1 (unknown origin) expressed in Escherichia coli EXPRESS BL21(DE3) assessed as inhibition constant by measuring rate of substrate hydrolysis at 100 uM by UV-visible spectrophotometry relative to control; outline: as §2
Klebsiella pneumoniae [4] = assay: Antimicrobial activity against blaVIM-1-producing multidrug-resistant Klebsiella pneumoniae K47-25 clinical isolate assessed as meropenem MIC at 32 ug/ml by broth microdilution method (reference value: […] ug/ml); assay type: functional; settings: dose 32 µg/ml; outline: as §1
Klebsiella pneumoniae [5] = assay: Antimicrobial activity against blaVIM-4-producing multidrug-resistant Klebsiella pneumoniae VA-416/02 clinical isolate assessed as meropenem MIC at 32 ug/ml by broth microdilution method (reference value: […] ug/ml); assay type: functional; settings: dose 32 µg/ml; outline: as §1
Escherichia coli = assay: Antimicrobial activity against blaNDM-1-producing multidrug-resistant Escherichia coli SI-004 clinical isolate assessed as meropenem MIC at 32 ug/ml by broth microdilution method (reference value: 64 ug/ml)
[6] = Inhibition of bacterial VIM-4 (unknown origin) expressed in Escherichia coli EXPRESS BL21(DE3) assessed as inhibition constant by measuring rate of substrate hydrolysis by UV-visible spectrophotometry; design: species or system Bacteria; outline: as §2
[7] = Inhibition of bacterial VIM-2 (unknown origin) expressed in Escherichia coli EXPRESS BL21(DE3) assessed as inhibition constant by measuring rate of substrate hydrolysis by UV-visible spectrophotometry; design: species or system Bacteria; outline: as §2
Bacteria [8] = assay: Inhibition of bacterial NDM-1 (unknown origin) expressed in Escherichia coli EXPRESS BL21(DE3) assessed as inhibition constant by measuring rate of substrate hydrolysis at 100 uM by UV-visible spectrophotometry relative to control; outline: as §2
Bacteria [9] = assay: Inhibition of bacterial VIM-2 (unknown origin) expressed in Escherichia coli EXPRESS BL21(DE3) assessed as inhibition constant by measuring rate of substrate hydrolysis at 100 uM by UV-visible spectrophotometry relative to control; outline: as §2
Bacteria [10] = assay: Inhibition of bacterial VIM-4 (unknown origin) expressed in Escherichia coli EXPRESS BL21(DE3) assessed as inhibition constant by measuring rate of substrate hydrolysis at 100 uM by UV-visible spectrophotometry relative to control; outline: as §2

Structure (SMILES)	MIC (Pseudomonas aeruginosa)	Ki [1]	Ki [2]	inhibition (Bacteria [3])	MIC (Klebsiella pneumoniae [4])	MIC (Klebsiella pneumoniae [5])	MIC (Escherichia coli)	Ki [6]	Ki [7]	inhibition (Bacteria [8])	inhibition (Bacteria [9])	inhibition (Bacteria [10])
O=C(O)[C@H](CCCn1c(-c2ccccc2)n[nH]c1=S)N(Cc1cnccn1)Cc1c[nH]cn1	128 µg/mL	890 nM	3300 nM	43%	4 µg/mL	1 µg/mL	8 µg/mL	1900 nM	2400 nM			
O=C(O)[C@H](CCCn1c(-c2ccccc2)n[nH]c1=S)N(Cc1c[nH]cn1)Cc1ncc[nH]1	8 µg/mL	2700 nM	450 nM	49%	0.06 µg/mL	0.06 µg/mL	0.06 µg/mL	350 nM	3300 nM			
Cn1cncc1CN(Cc1c[nH]cn1)[C@@H](CCCn1c(-c2ccccc2)n[nH]c1=S)C(=O)O	128 µg/mL		4400 nM	50%	2 µg/mL	4 µg/mL	32 µg/mL	3800 nM	3200 nM	66%		
O=C(O)[C@H](CCCn1c(-c2ccccc2)n[nH]c1=S)N(Cc1cn[nH]c1)Cc1cn[nH]c1	128 µg/mL		3700 nM	< 30%	2 µg/mL	1 µg/mL	64 µg/mL	290 nM	2500 nM	< 30%		
O=C(O)[C@H](CCCn1c(C2CCCCC2)n[nH]c1=S)N(Cc1c[nH]cn1)Cc1c[nH]cn1	8 µg/mL	3.5 nM	280 nM	48%	0.06 µg/mL	0.12 µg/mL	0.06 µg/mL	90 nM	110 nM			
S=c1[nH]nc(-c2ccccc2)n1CCCCN(Cc1c[nH]cn1)Cc1c[nH]cn1	128 µg/mL	9200 nM	850 nM	34%	4 µg/mL	1 µg/mL	32 µg/mL	900 nM	1500 nM			
O=C(O)[C@H](CCCn1c(Cc2ccccc2)n[nH]c1=S)N(Cc1c[nH]cn1)Cc1c[nH]cn1	8 µg/mL	90 nM	120 nM	54%	0.03 µg/mL	0.03 µg/mL	0.06 µg/mL	120 nM	410 nM			
O=C(O)[C@H](CCCn1c(-c2ccccc2)n[nH]c1=S)N(Cc1ccccc1)Cc1c[nH]cn1	128 µg/mL		4100 nM	45%	2 µg/mL	2 µg/mL	32 µg/mL	1000 nM	2100 nM	60%		
O=C(O)[C@H](CCCn1c(-c2ccccc2)n[nH]c1=S)N(Cc1cnccn1)Cc1cnccn1	128 µg/mL	17900 nM	2500 nM	51%	4 µg/mL	2 µg/mL	32 µg/mL	630 nM	1200 nM			
O=C(O)[C@H](CCCn1c(-c2ccccc2)n[nH]c1=S)N(Cc1c[nH]cn1)Cc1cscn1	16 µg/mL	30 nM	820 nM	59%	0.12 µg/mL	0.06 µg/mL	4 µg/mL	350 nM	350 nM			
O=C(O)[C@H](CCCn1c(-c2ccccc2)n[nH]c1=S)N(Cc1cccnc1)Cc1c[nH]cn1	128 µg/mL	34800 nM	5200 nM	< 30%	4 µg/mL	1 µg/mL	64 µg/mL	1700 nM	1800 nM			
O=C(O)[C@H](CCCn1c(-c2ccccc2)n[nH]c1=S)NCc1cccc(O)c1O			8100 nM	32%				4200 nM		37%	57%	
O=C(O)[C@H](CCCCn1c(-c2ccccc2)n[nH]c1=S)NCc1c[nH]cn1		4000 nM	1800 nM	44%							39%	< 30%
O=C(O)[C@H](CCCn1c(-c2ccccc2)n[nH]c1=S)NCc1c[nH]c2ccccc12				< 30%						< 30%	< 30%	< 30%
O=C(O)[C@H](CCCn1c(-c2ccccc2)n[nH]c1=S)N(Cc1cscn1)Cc1cscn1	128 µg/mL	6500 nM	2400 nM	48%	1 µg/mL	1 µg/mL	32 µg/mL	2000 nM	2500 nM			
O=C(O)[C@H](CCCn1c(-c2ccccc2)n[nH]c1=S)N(Cc1ncc[nH]1)Cc1ncc[nH]1		20 nM	690 nM	61%				660 nM	900 nM			
O=C(O)[C@H](CCCn1c(-c2cccc(-c3ccccc3)c2)n[nH]c1=S)N(Cc1c[nH]cn1)Cc1c[nH]cn1	8 µg/mL	13 nM	130 nM	69%	0.03 µg/mL	0.03 µg/mL	0.06 µg/mL	70 nM	90 nM			
O=C(O)[C@H](CCCn1c(-c2ccccc2)n[nH]c1=S)N(Cc1c[nH]cn1)Cc1cncs1	128 µg/mL	13100 nM	2500 nM	39%	1 µg/mL	2 µg/mL	32 µg/mL	770 nM	1100 nM			
CC(C)(C)OC(=O)NCCCCn1c(-c2ccccc2)n[nH]c1=S			750 nM	< 30%				3100 nM		42%	53%	
COc1cccc(CN(Cc2cccc(OC)c2OC)[C@@H](CCCn2c(-c3ccccc3)n[nH]c2=S)C(=O)O)c1OC	128 µg/mL		2000 nM	< 30%	2 µg/mL	4 µg/mL	64 µg/mL	360 nM	760 nM	43%		
O=C(O)[C@H](CCCn1c(-c2ccccc2)n[nH]c1=S)N(Cc1cn[nH]c1)Cc1c[nH]cn1			4600 nM	34%				2000 nM		37%	53%	
